Screening results (PubChem BioAssay)
Compounds with a hit are over-represented: about 3.1% of the library has one in this group of screens.
GalR3 antagonist: GalR3 antagonists in HEK293 cells, primary screen, cell-based, fluorescence readout. Galanin receptor type 3 (Homo sapiens), O60755. HEK293 GalR3-CNG cAMP membrane potential fluorescence; galR3 body fused to GalR1 C-terminus. inhibition, % at 3 µM. hit rate 0.44% among 360,000;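 active = inhibition above the screen-wide average plus 3 SD, cut at about 13% in these data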;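 note: forskolin and galanin both at EC90 stimulate the cells; cAMP rise reported by CNG channel membrane potential dye signal; 0% = forskolin plus galanin with DMSO and 100% = forskolin alone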
Target sequence (O60755 1-299 limits assumed): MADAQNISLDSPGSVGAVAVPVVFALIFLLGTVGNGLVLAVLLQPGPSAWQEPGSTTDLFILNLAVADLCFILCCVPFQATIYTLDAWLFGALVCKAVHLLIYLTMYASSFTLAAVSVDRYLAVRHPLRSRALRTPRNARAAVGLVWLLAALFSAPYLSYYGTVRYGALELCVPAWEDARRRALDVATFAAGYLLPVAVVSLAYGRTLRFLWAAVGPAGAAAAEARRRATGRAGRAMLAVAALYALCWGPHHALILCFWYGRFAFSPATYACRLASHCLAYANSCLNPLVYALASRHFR
CHO parental Ca: ATP-evoked calcium signal inhibitors, parental CHO, primary screen, counter-screen for OX1R antagonist project, cell-based, fluorescence, Fluo-8 calcium dye; inhibition, % at 5.6 µM; parental CHO-K1, ATP-induced calcium, Fluo-8 fluorescence; AID 463079, 2010; hit rate 0.63% among 330,000;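 active = inhibition above that plate's mean sample inhibition plus 3 SD, cut at about 26% in these data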;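 note: 0% = ATP-challenged DMSO wells and 100% = DMSO wells without ATP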
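Material – parental CHO cells · Reagent – ATP stimulus · Compound – single nominal dose of 5.6 µM per compound · Detection – Fluo-8 fluorescence · Read-out basis – percent inhibition of calcium signal · Controls – ATP-challenged DMSO wells low, unchallenged DMSO wells high · Repeats – no replicates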
OX1R antag-1: OX1R (HCRTR1) antagonists, primary screen, fluorescence, CHO/OX1R cells, Fluo-8 calcium, orexin A | hit rate 0.43% among 330,000 | inhibition, % at 5 µM | Orexin/Hypocretin receptor type 1 (Homo sapiens), O43613 | Fluo-8 calcium fluorescence;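 active = inhibition above its plate's threshold, mean inhibition of all tested compounds on the plate plus 3 SD, cut at about 37% in these data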;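 note: 0% = orexin A challenge wells and 100% = SB-334867-A antagonist wells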
GPR7 antag: GPR7 receptor antagonists, primary screen, cell-based, fluorescence, single concentration | GPR7-expressing cells, fluorescence antagonist assay | Neuropeptides B/W receptor type 1 (Homo sapiens), P48145 | hit rate 1.1% among 290,000 | inhibition, % at 4.4 µM; in the data active = inhibition above about 16%, passing the limit was not always enough;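 note: cells stimulated with the agonist NPW; 0% = agonist with vehicle and 100% = vehicle without agonist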
Target sequence (P48145 whole entry, looked up): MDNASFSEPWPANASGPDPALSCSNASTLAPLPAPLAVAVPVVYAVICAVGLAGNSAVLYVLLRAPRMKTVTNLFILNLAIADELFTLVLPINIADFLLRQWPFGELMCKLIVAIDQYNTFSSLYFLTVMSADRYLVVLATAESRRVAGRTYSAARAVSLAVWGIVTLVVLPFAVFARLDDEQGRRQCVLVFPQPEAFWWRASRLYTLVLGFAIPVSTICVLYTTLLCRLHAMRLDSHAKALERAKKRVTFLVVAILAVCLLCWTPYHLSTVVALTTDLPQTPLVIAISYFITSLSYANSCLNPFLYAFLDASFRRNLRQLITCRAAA
OX1R antag-2: antagonists of human orexin 1 receptor (OX1R). Orexin/Hypocretin receptor type 1 (Homo sapiens), O43613. OX1R-expressing cells, FRET antagonist read-out. inhibition, % at 6.6 µM. hit rate 1.8% among 330,000; in the data active = inhibition mostly above about 38%, no sharp cut-off; inactive = mostly below about 40%;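 note: 0% = agonist challenge alone and 100% = reference antagonist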
* hit, by the source's call; · = no result given.

SMILES	GalR3 antagonist	CHO parental Ca	OX1R antag-1	GPR7 antag	OX1R antag-2
Cc1ccc(C(C)C)c(OCC(O)CN2CCc3ccccc3C2)c1 (stereo not given)	-12	30*	-14	-12	20
Cc1ccc(Cn2c(=N)c(C(=O)NCC3CCCO3)cc3c(=O)n4ccccc4nc32)cc1 (stereo not given)	-8	-8	-11	-2	56*
Fc1ccc(NCc2nnc(SCc3nnc(-c4ccccc4)o3)n2Cc2ccccc2)cc1	1	51*	73*	-15	51
O=C(O)c1cccc(N2C(=O)c3ccc4c5c(ccc(c35)C2=O)C(=O)N(c2cccc(C(=O)O)c2)C4=O)c1	1	14	-8	2	74*
COC(=O)[C@@]1(Cc2ccc(OC)cc2)[C@H]2c3cc(C(=O)N4CCCC4)n(CCSCCO)c3C[C@H]2CN1C(=O)c1ccccc1	·	-8	-6	2	20
CCCCC(=O)Nc1ccc2c3c(cccc13)C(=O)N2CC	-5	-21	-21	-4	45*
O=C(/C=C/c1ccccc1)NNC(=O)c1cccs1	1	3	-7	-3	17
COc1ccc(S(=O)(=O)n2ccc(-c3ccc(OCCN(C)c4ccccn4)cc3)n2)cc1	-10	12	0	21*	20
Cc1cc(CSc2ccccc2)ccc1NC(=O)COc1ccccc1	-9	-15	-17	1	31
N=c1n(Cc2ccccc2)c2ccccc2n1Cc1ccccc1	-8	-9	-7	15	19
O=C1Nc2ccc(Cl)cc2/C1=C/C1CC=CCC1 (stereo not given)	-10	3	-31	-6	21
Cn1cc(/C=C/c2cc[n+](C)cc2)c2cc(F)ccc21	·	-7	-8	-15	44*
CN1CCN(S(=O)(=O)c2cccc(C(=O)Nc3cccc([N+](=O)[O-])c3)c2)CC1	-3	-17	-24	·	10
CC(C)C(C(=O)NCC1CCCO1)N(C(=O)CNS(=O)(=O)c1ccc(F)cc1)C1CCCCC1 (stereo not given)	0	-33	-26	-15	12
CCCCc1nnc(NC(=O)c2nc3nccc(C)n3n2)s1	-5	-1	-11	0	15
CC(=O)Nc1cccc(NC(=O)CSc2n[nH]c(-c3ccccc3)n2)c1	-4	-6	11	·	47*
CC1(C)OC(=O)C(=NNc2ccccc2)C(=O)O1	4	4	4	-2	52
COCCN1C(=O)/C(=C/c2ccc(N3CCCC3)cc2)SC1=S	-2	42*	50*	1	13
CCCCN(CCCC)CC(O)COc1ccccc1Br (stereo not given)	-9	-20	-30	26*	20
COc1cc(-c2nnc(COC(=O)C3c4ccccc4Oc4ccccc43)o2)cc(OC)c1OC	-6	-13	-12	11	43*
CCc1cccc2c(C(=O)CSc3nnc(C4CC4)o3)c[nH]c12	-8	-7	-6	·	16
Cc1ccc(S(=O)(=O)c2c(C)nn(C(C)(C)C)c2OC(=O)CC(C)C)cc1	-4	31*	-12	-20	16
CC(=O)Nc1ccc(S(=O)(=O)N(Cc2ccccc2)C(C)C)cc1	-6	3	-8	10	43*
COc1ccc2oc(C(=O)OC(C)C(=O)NCc3ccccc3)c(C)c2c1 (stereo not given)	-2	-35	-33	·	6
CCC(CC)NC(=O)c1ccc(Cl)cc1	-6	-8	-12	-11	9
SMILES	GalR3 antagonist	CHO parental Ca	OX1R antag-1	GPR7 antag	OX1R antag-2
Cc1ccc(C)c(NC(=S)c2ccc3ccccc3n2)c1	-1	-28	-35	5	19
CCOC(=O)N1CCN(C(=O)C2CCCN(Cc3nc(-c4ccc(Cl)cc4)oc3C)C2)CC1 (stereo not given)	82*	-30	-18	0	5
Cc1ccc2cc(C)c3nnc(SCC(=O)c4cccs4)n3c2c1C	-1	-16	-10	-9	45*
CC(C)N(C(=O)C[n+]1ccc(/C=N/O)cc1)C(C)C	-3	-11	3	1	31
CC(C)(C)c1ccc(C(=O)c2c[nH]c(C(=O)NCCc3ccccn3)c2)cc1	5	-10	-11	0	16
Nc1nc2n(n1)C(c1cccc(Cl)c1)CC(c1ccc(F)cc1)N2 (stereo not given)	2	-9	-9	19*	12
Cc1nc(-c2cccc(NC(=O)c3ccc(-n4cccn4)cc3)c2)cs1	-7	-12	-13	·	52*
CN(C)c1cccc(/C=C(\C#N)c2ccccc2)c1	-7	38*	-23	10	18
COc1ccc(C(=O)/C(=C\c2ccco2)N2C=CC=CC2=C(C#N)C#N)cc1	·	26	31	47*	66*
O=C(NNC(=O)c1cc([N+](=O)[O-])ccc1Cl)c1cccs1	5	-4	-4	0	46*
CC1CCCN(c2cccc3c2S(=O)(=O)N(Cc2cccc(F)c2)[C@@H](C)[C@H](c2ccccc2)O3)C1 (stereo not given in full)	-5	·	·	·	·
COc1ccc(CCNC(=O)c2ccc3c(c2)N(Cc2ccc(F)cc2)CCS3)c(OC)c1	1	-1	-12	9	46*
C/C(=C/CCC(C)(O)C1CC[C@@]2(C)[C@@H]3CC=C4[C@@H](CC[C@H](O[C@H]5O[C@@H](CO)[C@H](O)[C@@H](O)[C@@H]5O)C4(C)C)[C@]3(C)C(=O)C[C@]12C)CO[C@@H]1O[C@H](CO)[C@@H](O)[C@H](O)[C@H]1O (stereo not given in full)	-4	-1	-3	·	7
CC(C)CN(C(=O)COC(=O)c1ccccc1NCc1ccco1)c1c(N)n(Cc2ccccc2)c(=O)[nH]c1=O	-6	-19	13	·	75*
COc1ccc(N=Cc2ccccc2O)cc1	-3	·	·	·	·
CCC(CC)=NNc1ccc(S(N)(=O)=O)cc1[N+](=O)[O-]	-1	4	-1	2	46*
CCc1nc2c(OCC(=O)N3CCOCC3)cccn2c1N(C=O)Cc1ccccc1	-7	·	·	·	·
COc1ccc(N2C(=O)CC(Nc3ccc(N4CCOCC4)cc3)C2=O)c(OC)c1 (stereo not given)	-2	6	-7	-14	42
Cc1ccccc1NS(=O)(=O)c1cccc(-c2nnc(-c3ccccc3)o2)c1	-2	-16	-11	0	40*
COc1cc2[nH]c(Cl)c([N+](=O)[O-])c2cc1OC	-4	4	0	-10	73*
CN(C)CCCNC(=O)c1ccc(Cl)c(S(=O)(=O)N2CCCCCC2)c1	-4	-14	-11	·	-3
CSCCC(NC(=O)c1ccccc1Br)C(=O)NCCCn1nc(C)cc1C (stereo not given)	3	-10	-12	·	18
